The nature of assay [1]: Inhibition of Staphylococcus aureus sortase A deltaN59 mutant assessed as Dap(Dnp) hydrolysis by FRET assay based enzyme kinetics assay. Conditions: read-out: Ki(app).
Assay [2] concerns Staphylococcus aureus. Briefly: Antimicrobial activity against Staphylococcus aureus Newman by microtiter broth dilution method. It is filed as functional. The method in brief: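 S. aureus Newman overnight culture diluted to OD600 0.01, incubated at 37 °C, diluted to OD600 0.005; compound added at final 0.1–100 µM. OD600 followed during overnight growth at 37 °C in plate reader. Growth percentage relative to no-inhibitor cultures and to 10 µg/mL erythromycin. Triplicate.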
A general note: In broth dilution the organism is exposed to a series of concentrations in liquid medium.

Assay [3] in a line: Inhibition of Bacillus anthracis sortase A by FRET-based enzyme kinetics assay. To be noted: read-out: Ki(app). The procedure, abridged:
(§1)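 B. anthracis SrtA (1.5–15 µM final) preincubated 1 h at 25 °C with compound (0.08–400 µM final, Me2SO) in 20 mM HEPES, 5 mM CaCl2, pH 7.5. Reaction started with 100 µM Abz-LPETG-Dap(Dnp) substrate. Fluorescence read at ex 335/em 420 nm. IC50 from fit of initial velocities, three independent data sets, Hill equation.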

A short description of assay [4]: Inhibition of Staphylococcus aureus sortase A deltaN59 mutant assessed as Dap(Dnp) hydrolysis by FRET assay.
Assay [5] deals with Staphylococcus aureus.
A short description of assay [6]: Inhibition of Bacillus anthracis sortase A by FRET assay. The method in brief: as §1

These results are taken from ChEMBL document CHEMBL1152629, “Discovery and structure-activity relationship analysis of Staphylococcus aureus sortase A inhibitors” (Bioorg Med Chem, 2009).

The structures appear in SMILES notation. Values after ≈ are worked out from the molar mass of the structure shown. Active and inactive are the calls of the source. No cut-off for these calls is given here. A value given as a limit tells only on which side of the number the result lay.

For the molecule `CCSc1c(S)cnn(-c2ccccc2)c1=O`, the Ki in assay [1] is 1.4 µM; in assay [3], 0.3 µM. Moreover, the result in assay [2] was inactive.
By IC50 is commonly meant the concentration that inhibits the measured activity by half. On to `O=c1c(Cl)c(Cl)cnn1-c1ccc([N+](=O)[O-])cc1`, for which the IC50 in assay [4] is > 50 µM.
Take `CCOc1c(S)cnn(-c2ccccc2)c1=O`: the Ki in assay [1] worked out at 0.2 µM.
In the case of `CCOc1cnn(-c2cccc(C)c2)c(=O)c1S`, the IC50 in assay [4] is 3.1 µM. The outcome in assay [2] was inactive.
As to `CCOc1c(SSC)cnn(-c2ccccc2)c1=O`, the Ki in assay [1] was 0.4 µM.
As for `CCOc1c(Cl)cnn(-c2cccc(Br)c2)c1=O`, the half-inhibitory concentration (IC50) in assay [4] is > 50 µM.
With `CCOc1c(SSc2ccccn2)cnn(-c2ccccc2)c1=O`, the Ki in assay [1] stood at 0.03 µM.
Broadly, the MIC is the lowest concentration found to suppress growth. A higher MIC goes with a less susceptible organism. Regarding `CC1=NN(c2ccccc2)C(=S)/C1=C/Nc1ccc([N+](=O)[O-])cc1`, in assay [5], the Activity was determined as 58%. Also, the MIC in assay [2] was > 1000 µM.
Take `CC(=O)c1ccc(/N=C2\C(=O)NN=C2C)cc1`: the IC50 in assay [4] was 26 µM.
In the case of `CCN1C(=O)/C(=C/c2ccc(-c3ccccc3[N+](=O)[O-])o2)SC1=S`, the IC50 in assay [4] was determined as 104 µM.
Consider `CSc1cnn(-c2ccccc2)c(=O)c1O`, for which, in assay [4], the IC50 was > 50 µM.
As for `COc1c(Cl)cnn(-c2cccc(Br)c2)c1=O`, in assay [4], the half-maximal inhibitory concentration (IC50) is > 50 µM.
Still for that read-out and setting: the figure for `CC1=NN(c2ccccc2)C(=S)/C1=C/Nc1ccc(C)cc1C` is 68 µM.
For the molecule `Cc1ccc(N2C(=O)/C(=C/c3cc([N+](=O)[O-])cc(Br)c3O)SC2=S)c(C)c1`, the IC50 in assay [4] stood at 3.7 µM. This molecule also came in with an Activity in assay [5] of 84%. In assay [2], this molecule gave an MIC of 10 µM (≈ 4.65 µg/mL).
As to `CCOc1cnn(-c2cccc(F)c2)c(=O)c1Cl`, the IC50 in assay [4] is > 50 µM.
On to `CC1=NN(c2ccc(Cl)cc2)C(=O)/C1=C/Nc1ccc([N+](=O)[O-])cc1`, for which the IC50 in assay [4] turned out to be 48 µM.
On the same count and under the same terms, the figure for `CC1=NN(c2ccccc2)C(=S)/C1=C/Nc1ccc(I)cc1` is 42 µM.
Still for that read-out and setting: with `CCOc1cnn(-c2ccccc2)c(=O)c1S` the figure was 4.4 µM; with `CC1=NN(c2ccccc2)C(=S)/C1=C/Nc1ccc([N+](=O)[O-])cc1Br`, 8.9 µM; with `COc1c(Cl)cnn(-c2cccc(C)c2)c1=O`, > 50 µM.
With `CCn1ncc(SC)c(O)c1=O`, the IC50 in assay [4] was > 50 µM.
Turning to `CC1=NN(c2ccccc2)C(=S)/C1=C/Nc1ccccc1Cl`, the IC50 in assay [4] was found to be 54 µM.
On to `CCOc1c(S)cnn(-c2cc(Cl)cc(Cl)c2)c1=O`, for which the IC50 in assay [4] turned out to be 301 µM.
On to `COc1c(Cl)cnn(-c2ccccc2)c1=O`, for which the IC50 in assay [4] is > 50 µM.
With `COc1c(Cl)cnn(-c2cccc(F)c2)c1=O`, the IC50 in assay [4] is > 50 µM.
For the molecule `CN1C(=O)/C(=C/c2cc([N+](=O)[O-])cc(Br)c2O)SC1=S`, the IC50 in assay [4] stood at 14 µM.
In the case of `CCOc1c(S)cnn(-c2cccc(F)c2)c1=O`, the IC50 in assay [4] worked out at 5.5 µM.
For the molecule `CC1=NN(c2ccccc2)C(=S)/C1=C/Nc1ccc([N+](=O)[O-])cc1[N+](=O)[O-]`, in assay [4], the IC50 was determined as 6.8 µM.
For `CCOc1c(Cl)cnn(C2CCCCC2)c1=O`, the IC50 in assay [4] was > 50 µM.
As to `CC1=NN(c2ccccc2)C(=S)/C1=C/Nc1ccccn1`, the IC50 is 0.76 µM in assay [4] and 1.4 µM in assay [6]. For the same molecule, the result in assay [2] was inactive.
For `O=C(/C=C/c1ccc([N+](=O)[O-])cc1)c1ccccc1`, the IC50 in assay [4] was determined as 51 µM.
`Cc1cccc(-n2ncc(Cl)c(Cl)c2=O)c1`: in assay [4], the IC50 was > 50 µM.
As for `CC1=NN(c2ccccc2)C(=S)/C1=C/NC1CCCCC1`, in assay [4], the IC50 amounted to 115 µM.
Turning to `COc1cnn(-c2ccccc2)c(=O)c1S`, the IC50 in assay [4] is 9.3 µM.
With `CCOc1cnn(-c2cc(Cl)cc(Cl)c2)c(=O)c1S`, the figures for the IC50 in assay [4] and in assay [6] were 166 µM and 5.2 µM, respectively.
Consider `CSc1cnn(-c2ccccc2)c(=O)c1Cl`, for which the IC50 in assay [4] was > 50 µM.
Consider `Cc1ccc(N2C(=O)/C(=C/c3cccc([N+](=O)[O-])c3)SC2=S)c(C)c1`, for which the IC50 in assay [4] stood at 119 µM.
Consider `CCOc1c(Cl)cnn(-c2ccc([N+](=O)[O-])cc2)c1=O`, for which, in assay [4], the concentration for half-maximal inhibition (IC50) was > 50 µM.
Still for that read-out and setting: with `CCOc1cnn(-c2ccc([N+](=O)[O-])cc2)c(=O)c1Cl` the figure was 219 µM; with `O=c1c(Cl)c(Cl)cnn1-c1cc(Cl)cc(Cl)c1`, 61 µM.
On to `CC1=NN(c2ccccc2)C(=S)/C1=C/Nc1ccc(/N=N/c2ccccc2)cc1`, for which the IC50 in assay [4] came to 9 µM. In assay [2], the outcome was inactive.
On to `CCOc1c(Cl)cnn(-c2cc(Cl)cc(Cl)c2)c1=O`, for which the IC50 in assay [4] is > 50 µM.
Turning to `Cc1ccc(N2C(=O)/C(=C/c3cc(Br)c(O)c([N+](=O)[O-])c3)SC2=S)c(C)c1`, the IC50 in assay [4] turned out to be 35 µM.
Regarding `CCN1C(=O)/C(=C/c2ccc(-c3cccc(Cl)c3)o2)SC1=S`, in assay [4], the IC50 was 109 µM.
For `CCOc1cnn(-c2ccccc2)c(=O)c1Cl`, the IC50 in assay [4] was 1 µM.
In the case of `CC1=NN(c2ccccc2)C(=S)/C1=C/Nc1ccc([N+](=O)[O-])cc1O`, the IC50 in assay [4] was 9.6 µM.
Regarding `CC1=NN(c2ccc(Cl)cc2)C(=O)/C1=C/Nc1ccc([N+](=O)[O-])cc1C`, the IC50 in assay [4] turned out to be 45 µM.
As to `CCOc1c(SS)cnn(-c2ccccc2)c1=O`, the IC50 in assay [4] amounted to 1.5 µM; in assay [6], 1.2 µM.
On to `Cc1ccc(/C=C2\SC(=S)N(c3cccc(Cl)c3)C2=O)cc1[N+](=O)[O-]`, for which, in assay [4], the IC50 was > 1000 µM.
The same measure, in the same setting: with `CCOc1cnn(-c2cccc(Br)c2)c(=O)c1Cl` the figure was > 50 µM.
In the case of `CCOc1cnn(-c2cccc(F)c2)c(=O)c1S`, the figures for the IC50 in assay [4] and in assay [6] were 5.7 µM and 0.9 µM, respectively.
On to `CC1=NN(c2ccc(C)cc2)C(=O)/C1=C/Nc1ccc([N+](=O)[O-])cc1`, for which, in assay [4], the IC50 came out at 62 µM.
Still for that read-out and setting: with `COc1c(Cl)cnn(C2CCCCC2)c1=O` the figure was > 50 µM; with `CCOc1c(Cl)cnn(-c2cccc(F)c2)c1=O`, > 50 µM; with `CCOc1c(S)cnn(C2CCCCC2)c1=O`, 17.9 µM.
`CC1=NN(c2ccccc2)C(=S)/C1=C/Nc1ccc(C)c(C)c1`: in assay [4], the IC50 was 52 µM.
On the same count and under the same terms, the figure for `COc1c(Cl)cnn(-c2cc(Cl)cc(Cl)c2)c1=O` is > 50 µM; for `O=c1c(Cl)c(Cl)cnn1-c1cccc(Br)c1` it is > 50 µM; for `CCOc1c(S)cnn(-c2cccc(C)c2)c1=O` it is 3.3 µM.
Consider `CC1=NN(c2ccccc2)C(=S)/C1=C/Nc1cc([N+](=O)[O-])ccc1O`, for which the IC50 in assay [4] came out at 14 µM.
With `Cc1cccc(N2C(=O)/C(=C/c3cc([N+](=O)[O-])cc(Br)c3O)SC2=S)c1`, the IC50 in assay [4] is 15 µM.
`CCOc1cnn(-c2cccc(C)c2)c(=O)c1Cl`: the IC50 in assay [4] is > 50 µM.
`COc1c(O)cnn(-c2ccccc2)c1=O`: the IC50 in assay [4] and in assay [6] was > 50 µM each time.
Consider `O=C1/C(=C/c2ccc(-c3ccccc3)o2)SC(=S)N1Cc1ccccc1`, for which the IC50 in assay [4] came to 492 µM.
As to `O=c1c(OCc2ccccc2)c(O)cnn1-c1ccccc1`, the IC50 in assay [4] and in assay [6] was > 50 µM each time.
Turning to `O=c1c(Cl)c(Cl)cnn1-c1ccccc1`, the IC50 in assay [4] is > 50 µM.
As to `O=c1c(Cl)c(Cl)cnn1C1CCCCC1`, the 50% inhibitory concentration (IC50) was > 50 µM in assay [4] and 14 µM in assay [6].
With `O=c1c(Cl)c(Cl)cnn1-c1cccc(F)c1`, the IC50 in assay [4] was > 50 µM.
For the molecule `CN1C(=O)/C(=C/c2ccc(-c3ccccc3)o2)SC1=S`, the IC50 in assay [4] turned out to be 405 µM.
On the same count and under the same terms, with `O=C1/C(=C/c2cc([N+](=O)[O-])cc(Br)c2O)SC(=S)N1c1cccc(Cl)c1` the figure was 17 µM.
Turning to `CC1=NOC(=O)/C1=N\c1ccc([N+](=O)[O-])cc1`, the IC50 in assay [4] turned out to be 17 µM.
Turning to `CCOc1c(Cl)cnn(-c2ccccc2)c1=O`, the IC50 in assay [4] was > 50 µM.
On to `CC1=NN(c2ccccc2)C(=S)/C1=C/Nc1ccccc1O`, for which the IC50 in assay [4] is 22 µM.
On the same count and under the same terms, the figure for `CCOc1c(S)cnn(-c2cccc(Br)c2)c1=O` is > 50 µM.
For the molecule `CCSc1c(O)cnn(-c2ccccc2)c1=O`, the IC50 in assay [4] and in assay [6] was > 50 µM each time.
Regarding `COc1c(S)cnn(-c2cccc(Cl)c2)c1=O`, the IC50 in assay [4] came out at 4.5 µM. In assay [5], this molecule came in with an Activity of 50%. In assay [2], the MIC was > 1000 µM.
Take `CC1=NN(c2ccccc2)C(=O)/C1=C/Nc1ccc([N+](=O)[O-])cc1`: the IC50 in assay [4] amounted to 56 µM. For the same molecule, the Ki in assay [1] stood at 0.3 µM.
In the case of `CCOc1c(S)cnn(-c2ccc([N+](=O)[O-])cc2)c1=O`, in assay [4], the IC50 was 30 µM.
On to `CCCN1C(=O)/C(=C/c2ccc(-c3ccccc3)o2)SC1=S`, for which, in assay [4], the IC50 is 186 µM.
For the molecule `CC1=NN(c2ccccc2)C(=S)/C1=C/Nc1c(Br)cc(Br)cc1Br`, the outcome in assay [2] was inactive. Also, the Ki in assay [3] stood at 1.7 µM.
Consider `O=C1/C(=C/c2cc([N+](=O)[O-])cc(Br)c2O)SC(=S)N1c1ccc([N+](=O)[O-])cc1`, for which the IC50 in assay [4] was determined as 12 µM.
In the case of `CCOc1cnn(C2CCCCC2)c(=O)c1Cl`, the IC50 in assay [4] was > 50 µM.
Consider `C=CCN1C(=O)/C(=C/c2ccc(-c3ccccc3)o2)SC1=S`, for which the values for the IC50 in assay [4] and in assay [6] were 199 µM and 27 µM, respectively.
For the molecule `CC1=NN(c2ccccc2)C(=S)/C1=C/Nc1ccc(Br)cc1`, the IC50 in assay [4] is 39 µM. The result in assay [2] was inactive.
Regarding `CCOc1c(Cl)cnn(-c2cccc(C)c2)c1=O`, the IC50 in assay [4] is > 50 µM.
